The sample as a whole holds a higher share of hits than the screen did.
IDH1 R132H inh: inhibitors of IDH1 R132H reductase, primary screen, biochemical, plate reader, single point; Isocitrate dehydrogenase [NADP] cytoplasmic (Homo sapiens), O75874; diaphorase/resazurin fluorescence, 60 min; inhibition, % at 10 µM; 0.18% of 70,000 active; in the data active = inhibition above about 34%
Target sequence (O75874 whole entry R132H): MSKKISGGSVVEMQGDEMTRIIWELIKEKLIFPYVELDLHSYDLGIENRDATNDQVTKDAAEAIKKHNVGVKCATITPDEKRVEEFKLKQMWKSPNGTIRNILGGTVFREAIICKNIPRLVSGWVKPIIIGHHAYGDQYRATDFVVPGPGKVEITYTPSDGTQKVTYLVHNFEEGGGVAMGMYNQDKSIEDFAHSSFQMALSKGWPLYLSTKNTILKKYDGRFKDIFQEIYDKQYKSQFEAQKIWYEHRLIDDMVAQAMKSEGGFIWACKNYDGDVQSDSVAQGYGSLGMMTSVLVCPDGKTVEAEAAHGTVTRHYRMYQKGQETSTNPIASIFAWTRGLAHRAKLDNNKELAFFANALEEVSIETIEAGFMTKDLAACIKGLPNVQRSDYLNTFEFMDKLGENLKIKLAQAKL
GASC1 inh: inhibitors of GASC-1 (KDM4C) histone demethylase, primary screen, biochemical, single concentration HTS; AID 720574, 2013; inhibition, % at 12.5 µM; GST-KDM4C 2-372, H3K9me3 peptide, LANCE TR-FRET; Lysine-specific demethylase 4C (Homo sapiens), Q9H3R0; 0.15% of 96,000 active;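 active = mean replicate inhibition above about 25%, with at least 55% of replicates also reaching it, limit read from the data, passing the limit was not always enough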
Target sequence (Q9H3R0 2-372 limits assumed): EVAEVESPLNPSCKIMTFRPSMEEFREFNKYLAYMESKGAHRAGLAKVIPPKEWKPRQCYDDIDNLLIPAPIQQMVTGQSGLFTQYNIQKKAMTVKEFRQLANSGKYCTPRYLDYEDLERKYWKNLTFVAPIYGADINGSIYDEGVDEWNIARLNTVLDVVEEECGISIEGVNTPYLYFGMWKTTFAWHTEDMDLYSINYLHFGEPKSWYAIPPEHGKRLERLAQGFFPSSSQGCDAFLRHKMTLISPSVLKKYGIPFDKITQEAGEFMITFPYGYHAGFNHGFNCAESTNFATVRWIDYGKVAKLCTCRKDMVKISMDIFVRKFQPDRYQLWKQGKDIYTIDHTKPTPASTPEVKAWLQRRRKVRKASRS
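System – N-terminal GST-fused human GASC-1 (KDM4C) fragment, residues 2-372 · Input – enzyme final amount 10 nM · Technique – LANCE TR-FRET, Eu antibody, ULight-streptavidin, EDTA, ex 340 nm, em 618/671 nm · Medium – HEPES buffer, pH 7.5, plus ascorbate · Incubation – enzyme reaction 30 min, then detection 60 min, both room temperature · Reagent – H3K9me3 peptide with Fe(II)/2OG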
T cruzi growth-1: T. cruzi intracellular proliferation inhibitors, primary screen, cell-based, beta-gal Tulahuen parasites, NIH3T3 host, luminescence | 5.9% of 77,000 active | inhibition, % at 8.34 µM | T. cruzi beta-gal in NIH3T3, GalScreen luminescence, 90 h;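 active = mean inhibition above about 93%, with at least 55% of replicates each passing it, limit read from the data, passing the limit was not always enough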
T cruzi growth-2: T. cruzi intracellular proliferation inhibitors, confirmation, cell-based, NIH3T3 host, beta-gal parasite, luminescence, cherry-pick; inhibition, % at 8.35 µM; T. cruzi beta-gal in NIH3T3, GalScreen luminescence, 90 h; shares compounds with T cruzi growth-1; 72% of 5,600 active;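 active = mean replicate inhibition above about 95% and at least 55% of replicates individually reaching it, limit read from the data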
T cruzi growth-3: inhibitors of intracellular T. cruzi replication, confirmation, NIH3T3 host cells, beta-gal parasites, cherry-pick, set 2. shares compounds with T cruzi growth-1. T. cruzi beta-gal in NIH3T3, GalScreen luminescence, 90 h. inhibition, % at 2.09 µM. 21% of 5,600 active. AID 651740, 2012;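 active = mean inhibition above about 95%, with at least 55% of replicates also reaching it, limit read from the data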
3T3 cytotox: cytotoxicity in mouse NIH/3T3 fibroblasts, confirmation, cytotoxicity control for T. cruzi proliferation inhibitor project, cell-based, cherry-pick, single point; shares compounds with T cruzi growth-1; 14% of 5,600 active; NIH/3T3 viability, CellTiter-Glo ATP luminescence, 90 h; cytotoxicity (signal decrease), % at 8.35 µM; AID 651742, 2012;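 active = mean signal decrease across replicates above about 35% based on untreated-well scatter, with enough replicates individually passing, limit read from the data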
NIH3T3 tox 2: NIH/3T3 fibroblast cytotoxicity, confirmation, cytotoxicity control, cell-based, cherry-pick, single point, set 2. inhibition, % at 24.9 µM. AID 651744, 2012. 56% of 5,600 active. shares compounds with T cruzi growth-1. NIH/3T3 viability, CellTiter-Glo ATP luminescence, 90 h;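 active = mean loss of cell viability signal at or above a set limit, and enough replicates individually reaching it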
Large screens that a line does not name were inactive (follow-up assays come after a bar, where shown).

C[C@@H]1CN([C@H](C)CO)S(=O)(=O)c2ccc(C3=CCCC3)cc2O[C@H]1CN(C)Cc1cccnc1	T cruzi growth-1 101 | T cruzi growth-2 inactive | T cruzi growth-3 inactive | 3T3 cytotox inconclusive | NIH3T3 tox 2 36
CS(=O)(=O)Nc1ccc2c(c1)[C@@H]1C[C@H](CC(=O)N3CCc4ccccc4C3)O[C@H](CO)[C@@H]1O2	none (no result: T cruzi growth-1)
C[C@@H]1CN([C@H](C)CO)C(=O)c2cc(C#Cc3ccccn3)cnc2O[C@@H]1CN(C)Cc1cncnc1	none
O=C(C[C@@H]1C[C@@H]2c3cc(NS(=O)(=O)c4ccc(F)cc4)ccc3O[C@@H]2[C@@H](CO)O1)N1CCc2ccccc2C1	T cruzi growth-1 115 | T cruzi growth-2 100 | T cruzi growth-3 inactive | 3T3 cytotox inactive | NIH3T3 tox 2 inactive
CCOC(=O)c1cc(NC(=O)CSc2nnc(C)s2)ccc1Cl	none (no result: GASC1 inh, T cruzi growth-1)
Cc1ccc(S(=O)(=O)N(C)CC(=O)Nc2ccc(Br)cc2F)cc1	none (no result: GASC1 inh, T cruzi growth-1)
COc1ccc(S(=O)(=O)N(C)CC(=O)NC2CC2)cc1C	none (no result: GASC1 inh, T cruzi growth-1)
C[C@@H]1CN([C@@H](C)CO)C(=O)c2cc(NC(=O)Nc3cccc4ccccc34)ccc2O[C@@H](C)CCCCO[C@H]1CN(C)Cc1ccc(C(=O)O)cc1	none (no result: IDH1 R132H inh)
Cc1cc(C)c(NC(=O)CSc2nnc(-c3ccncc3)n2C)c(C)c1	none (no result: GASC1 inh, T cruzi growth-1)
COc1cccc(-c2ccc3c(c2)[C@H]2[C@H](CCN2C(=O)C2CC2)[C@H](CO)N3)c1	none (no result: IDH1 R132H inh, T cruzi growth-1)
Cc1noc(C)c1NC(=O)Nc1ccc2c(c1)C(=O)N([C@@H](C)CO)C[C@@H](C)[C@H](CN(C)Cc1ccc(C(F)(F)F)cc1)OCCCC[C@H](C)O2	none (no result: IDH1 R132H inh)
CN1C(=O)C(c2c[nH]c3ccccc23)=C(c2c[nH]c3ccccc23)C1=O	none (no result: GASC1 inh, T cruzi growth-1)
C[C@@H]1CCCCO[C@@H](CN(C)Cc2ccc(C(F)(F)F)cc2)[C@H](C)CN([C@H](C)CO)C(=O)c2cc(NC(=O)Nc3cccc4ccccc34)ccc2O1	T cruzi growth-1 inconclusive | T cruzi growth-2 104.6 | T cruzi growth-3 115.5 | 3T3 cytotox inactive | NIH3T3 tox 2 inactive
COc1ccc(NC(=O)Nc2ccc3c(c2)C(=O)N([C@H](C)CO)C[C@@H](C)[C@@H](CN(C)S(=O)(=O)c2ccc(OC)cc2)OCCCC[C@H](C)O3)cc1	none
COc1ccccc1-c1ccc([C@H]2[C@H]3CN(C(=O)NC4CCCC4)CCCCN3[C@H]2CO)cc1	none (no result: IDH1 R132H inh)
CO[C@H]1C[C@@H]2CC[C@@H](C)[C@@](O)(O2)C(=O)C(=O)N2CCCC[C@H]2C(=O)O[C@H](C(C)CC2CC[C@@H](O)[C@H](OC)C2)CC(=O)[C@H](C)/C=C(\C)[C@@H](O)[C@@H](OC)C(=O)[C@H](C)C[C@H](C)/C=C/C=C/C=C\1C (stereo partly specified)	none (no result: GASC1 inh, T cruzi growth-1)
CC(C)NC[C@@H]1[C@@H](c2ccc(C3=CCCCC3)cc2)[C@H](CO)N1C(=O)NC(C)C	T cruzi growth-1 inconclusive (no result: IDH1 R132H inh) | T cruzi growth-2 101 | T cruzi growth-3 inactive | 3T3 cytotox inactive | NIH3T3 tox 2 105
CN(C)c1ccc2c(c1)[C@@H]1C[C@@H](CC(=O)NCc3ccccc3)O[C@H](CO)[C@@H]1O2	none
COc1ccc(NC(=O)Nc2ccc3c(c2)C(=O)N([C@@H](C)CO)C[C@H](C)[C@@H](CN(C)S(=O)(=O)c2ccc(Cl)cc2)OCCCC[C@H](C)O3)cc1	T cruzi growth-1 113 (no result: IDH1 R132H inh) | T cruzi growth-2 105 | T cruzi growth-3 96 | 3T3 cytotox inactive | NIH3T3 tox 2 inactive
N#C[C@H]1[C@H](c2ccc(C3=CCCC3)cc2)[C@H](CO)N1C(=O)C1CC1	T cruzi growth-1 102 (no result: IDH1 R132H inh) | T cruzi growth-2 96 | T cruzi growth-3 inactive | 3T3 cytotox inactive | NIH3T3 tox 2 inactive
O=C(Cn1nnc2sc3c(c2c1=O)CCCC3)NCc1ccco1	none (no result: GASC1 inh, T cruzi growth-1)
CNC[C@@H]1OCCCC[C@@H](C)Oc2ccc(NC(=O)NC3CCCCC3)cc2C(=O)N([C@H](C)CO)C[C@H]1C	none
C[C@H]1CN([C@@H](C)CO)S(=O)(=O)c2ccc(C#Cc3ccncc3)cc2O[C@H]1CN(C)C(=O)Nc1ccc2c(c1)OCO2	none (no result: IDH1 R132H inh)
Cc1ccc(-c2noc(CSc3nnc(-c4cccs4)n3-c3ccccc3)n2)cc1	none (no result: GASC1 inh, T cruzi growth-1)
C[C@@H]1CN([C@@H](C)CO)S(=O)(=O)c2ccc(C#Cc3ccccc3)cc2O[C@H]1CN(C)C(=O)Nc1ccccc1	T cruzi growth-1 123 | T cruzi growth-2 98 | T cruzi growth-3 108 | 3T3 cytotox 40 | NIH3T3 tox 2 36
O=C(Nc1ccc(F)cc1)N1CCCCN2[C@H](CO)[C@H](c3ccc(-c4ccccc4F)cc3)[C@@H]2C1	T cruzi growth-1 115 (no result: IDH1 R132H inh, GASC1 inh) | T cruzi growth-2 108 | T cruzi growth-3 inactive | 3T3 cytotox inactive | NIH3T3 tox 2 52
CCn1c(SCC(=O)Nc2cc(Cl)cc(Cl)c2)nnc1-c1cccs1	none (no result: GASC1 inh, T cruzi growth-1)
COc1ccc(NC(=O)N2CCCCN3[C@H](CO)[C@@H](c4ccc(-c5ccccc5C)cc4)[C@H]3C2)cc1	T cruzi growth-1 109.1 (no result: IDH1 R132H inh) | T cruzi growth-2 102.7 | T cruzi growth-3 inactive | 3T3 cytotox 40.3 | NIH3T3 tox 2 102.9
CCC(=O)N(C)C[C@H]1Oc2cc(C#CCN(C)C)ccc2S(=O)(=O)N([C@H](C)CO)C[C@H]1C	none
COc1ccc(NC(=O)CSc2nnc(-c3cccs3)n2-c2ccc(F)cc2)cc1	none (no result: GASC1 inh, T cruzi growth-1)
O=C(C1CCCC1)N1CCCCN2[C@H](CO)[C@@H](c3ccc(C#CC4CC4)cc3)[C@H]2C1	T cruzi growth-1 109.1 (no result: IDH1 R132H inh, GASC1 inh) | T cruzi growth-2 107.5 | T cruzi growth-3 inactive | 3T3 cytotox inactive | NIH3T3 tox 2 48.9
C[C@@H]1CCCCO[C@H](CN(C)S(=O)(=O)c2ccc(Cl)cc2)[C@H](C)CN([C@H](C)CO)C(=O)c2cc(NC(=O)Cc3ccccc3)ccc2O1	T cruzi growth-1 117.0 | T cruzi growth-2 109.7 | T cruzi growth-3 105.2 | 3T3 cytotox inactive | NIH3T3 tox 2 inactive
Cc1noc(C)c1S(=O)(=O)Nc1ccc2c(c1)C(=O)N([C@H](C)CO)C[C@@H](C)[C@H](CN(C)Cc1ccc(C(F)(F)F)cc1)OCCCC[C@H](C)O2	none

Screening data from PubChem BioAssay.
